Measurements: publication PMC4291750 (Journal of the American Chemical Society, 2014)

Assays:
[1] = test system: PSMA-coated beads phagocytosed by IFN-γ-primed U937 cells; test: Bead phagocytosis assay; format: cell-based
How it was run: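 Effectors were U937 cells primed 72 h with IFN-γ (final 2 ng/mL, medium changed daily) and stained with DiD (final 1.9 μM, 30 min, 37 °C). Targets were 6 μm fluorescent streptavidin beads loaded with avi-tagged PSMA. 4×10^4 beads and 10^5 effectors (E:T 2.5:1) in phenol-free RPMI/10% low-IgG FBS, ±test compound ±competitor (PSMA ligand or anti-FcγRI antibody). Spun 200 rcf 2 min, 37 °C 1 h, stopped on ice, flow cytometry. % targets phagocytosed minus no-compound background; mean of ≥duplicates ±SD.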

[2] = test system: PSMA-expressing RM1.PGLS cells phagocytosed by IFN-γ-primed U937 cells; test: Cell phagocytosis assay; format: cell-based, murine
How it was run: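 RM1.PGLS targets were stained adherent with DiO (final 1.9 μM), detached with 0.5 mM EDTA/EGTA and checked by trypan blue. 1.25×10^4 targets and 10^5 IFN-γ-primed, DiD-stained U937 (E:T 8:1; range 2:1–20:1 also tested) in Assay Media, ±test compound ±inhibitors. Spun 200 rcf 2 min, 1 h at 37 °C, then flow cytometry. % targets phagocytosed minus background. Imaging-cytometry counterpart: formaldehyde-fixed, CD14/CD11b-APC plus Hoechst, events scored as cup or engulfment. Dunnett ANOVA versus no compound.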

RM1-hPSMA cells = test: Compound cytotoxicity assay; format: cell-based, murine; conditions: cell index over 24 hours, vs 1% DMSO
How it was run: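 12 500 RM1-hPSMA cells per well were plated 36 h beforehand in DMEM (4.5 g/L glucose, 10% FBS, pen/strep, 2 mM glutamine, 1 mM pyruvate). Impedance cell index was recorded at 37 °C, 5% CO2, with cell-free medium as background. At time 0 medium was replaced with test compound at various concentrations, 1% DMSO vehicle or 3% Triton. Readings every 2 min for 3 h, then every 10 min for 21 h.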

[3] = test system: IFN-γ-primed U937 cells with PSMA-coated beads; test: ROS production; format: cell-based
How it was run: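 U937 cells primed 72 h with IFN-γ (final 2 ng/mL, daily medium change). 3×10^5 cells/mL in phenol-free RPMI/10% low-IgG FBS mixed with test compound, with or without 10^5 PSMA-coated beads/mL. 2.5 mM lucigenin solution added (stock). Plate spun 200 rcf 2 min. Chemiluminescence read every 2 min for 60–90 min; peak luminescence taken. Mean of ≥duplicates ±SD.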

[4] = test system: isogenic PSMA-negative RM1 tumor line; test: Cell phagocytosis assay, PSMA-negative control; format: cell-based, murine; conditions: U937 effector cells

Structure (SMILES) | effect of competitor on SyAM-P3-induced bead phagocytosis ([1]; 50 nM SyAM-P3) | effect of competitor on SyAM-P1-induced bead phagocytosis ([1]; SyAM-P1-induced effector responses) | effect of competitor on SyAM-P3-induced cell phagocytosis ([2]; RM1.PGLS targets) | cytotoxicity in the absence of effector cells (RM1-hPSMA cells) | phagocytosis of PSMA-coated beads, comparison between SyAMs ([1]; primed U937 effector cells) | ROS production in the absence of target beads ([3]; no PSMA-labeled beads) | superoxide burst response ([3]; with PSMA-coated beads, lucigenin chemiluminescence) | phagocytosis of PSMA-expressing RM1.PGLS cells ([2]; U937 effector cells) | phagocytosis of PSMA-negative RM1 cells [4]
O=C(O)CCC(CP(=O)(O)O)C(=O)O (stereo not drawn) [2-PMPA] | suppressed in a concentration-dependent manner | abrogated | suppressed |  |  |  |  |  | 
CC(=O)N[C@H](C(=O)N[C@@H](CC(N)=O)C(=O)N[C@@H](CO)C(=O)N[C@H]1CSSC[C@@H](C(=O)NCC(=O)N[C@@H](CC(=O)O)C(=O)N[C@@H](CC(=O)O)C(=O)N[C@@H](CCCCNC(=O)CCCC(=O)NCCOCCOCCOCC(=O)NCCCC[C@H](NC(=O)COCCOCCOCCNC(=O)CCCC(=O)NCCCC[C@H](NC(=O)[C@H](CC(=O)O)NC(=O)[C@H](CC(=O)O)NC(=O)CNC(=O)[C@@H]2CSSC[C@H](NC(=O)[C@H](CO)NC(=O)[C@H](CC(N)=O)NC(=O)[C@@H](NC(C)=O)C(C)C)C(=O)N[C@@H](CC(C)C)C(=O)N[C@@H](CC(C)C)C(=O)N[C@@H](CC(C)C)C(=O)N3CCC[C@H]3C(=O)N[C@@H](CC(N)=O)C(=O)N[C@@H](CC(C)C)C(=O)N[C@@H](CC(C)C)C(=O)NCC(=O)N2)C(=O)N[C@@H](CCCCNC(=O)CCCC[C@@H]2SC[C@@H]3NC(=O)N[C@@H]32)C(N)=O)C(=O)NCc2cn(-c3cc(C(=O)NCCCCCC(=O)NCCCCCC(=O)NCCCCCC(=O)NCCCCCC(=O)NCCCCCC(=O)NCCCCCC(=O)NCc4cn(CCCC[C@H](NC(=O)N[C@@H](CCC(=O)O)C(=O)O)C(=O)O)nn4)cc(C(=O)NCCCCCC(=O)NCCCCCC(=O)NCCCCCC(=O)NCCCCCC(=O)NCCCCCC(=O)NCCCCCC(=O)NCc4cn(CCCC[C@H](NC(=O)N[C@@H](CCC(=O)O)C(=O)O)C(=O)O)nn4)c3)nn2)C(=O)N[C@@H](CCCCNC(=O)CCCC[C@@H]2SC[C@@H]3NC(=O)N[C@@H]32)C(N)=O)NC(=O)CNC(=O)[C@H](CC(C)C)NC(=O)[C@H](CC(C)C)NC(=O)[C@H](CC(N)=O)NC(=O)[C@@H]2CCCN2C(=O)[C@H](CC(C)C)NC(=O)[C@H](CC(C)C)NC(=O)[C@H](CC(C)C)NC1=O)C(C)C [SyAM-P3] |  |  |  | non-cytotoxic | both more potent and more efficacious than earlier-generation molecules | required the presence of PSMA-labeled beads | both more potent and more efficacious than earlier-generation molecules | significant levels of target cell phagocytosis | only minimal levels of phagocytosis
